Converted amounts (≈) assume the structure as drawn.
Key:
[1] = Ratio of EC50 for human HepG2 cells to EC50 for Plasmodium falciparum 3D7 infected in human erythrocytes
HepG2 = assay: Cytotoxicity against human HepG2 cells assessed as intracellular ATP level after 72 hrs by Celltiter-Glo luminescent assay; type: cell-based; settings: HepG2, 72 h
[2] = Solubility of the compound at pH 7.4 after 18 hrs by UV spectroscopic analysis; type: physicochemical; settings: buffer
Summary of the method: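 Kinetic solubility. A 10 mM stock is diluted 1:100 into PBS pH 7.4 and incubated 18 h at room temperature, then filtered; the filtrate is mixed 1:1 with 1-propanol. UV spectrum (250–500 nm) compared by AUC with a 1-propanol/PBS reference. Single experiment in triplicate.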

Plasmodium falciparum [3] = assay: Antimalarial activity against chloroquine-resistant Plasmodium falciparum K1 infected in human erythrocytes assessed as reduction in parasitemia after 72 hrs by spectrophotometry; type: functional, organism-based; settings: K1, 72 h
Plasmodium falciparum [4] = assay: Antimalarial activity against chloroquine-sensitive Plasmodium falciparum 3D7 infected in human erythrocytes assessed as reduction in parasitemia after 72 hrs by spectrophotometry; type: functional, organism-based; settings: 3D7, 72 h
[5] = Ratio of EC50 for human HepG2 cells to EC50 for Plasmodium falciparum K1 infected in human erythrocytes
[6] = Dissociation constant, pKa of the compound; type: physicochemical
Plasmodium falciparum [7] = assay: Ratio of EC50 for chloroquine-resistant Plasmodium falciparum K1 infected in human erythrocytes to EC50 for chloroquine-sensitive Plasmodium falciparum 3D7 infected in human erythrocytes; type: functional
[8] = Permeability of the compound at pH 7.4 after 30 mins by PAMPA; type: ADME; settings: read-out: permeability
Summary of the method: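 PAMPA at pH 7.4. A 10 mM DMSO stock is diluted into system solution buffer; its UV spectrum serves as reference. Membrane painted with GIT lipid, acceptor chamber holds acceptor solution buffer. Sandwich stirred for 30 min, aqueous boundary layer set to 40. Donor and acceptor UV spectra read at 250–500 nm. Permeability coefficient from the AUCs of reference, donor and acceptor. Single experiment in triplicate.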

Compound	Ratio EC50 [1]	EC50 (HepG2)	solubility at 18 h [2]	EC50 (Plasmodium falciparum [3])	EC50 (Plasmodium falciparum [4])	Ratio EC50 [5]	pKa [6]	Ratio EC50 (Plasmodium falciparum [7])	Papp at 0.5 h [8]
COc1ccc(F)cc1CNCCCNc1ccnc2cc(C3CCCCC3)ccc12	25.4	2290 nM	4.2 µM (≈ 1.77 µg/mL)	1600 nM	90 nM	1.4	9.47	17.7	23 ×10⁻⁶ cm/s
COc1cccc(CNCCCNc2ccnc3cc(-c4ccc(C(F)(F)F)cc4)ccc23)c1O	166.2	2210 nM	32 µM (≈ 15.4 µg/mL)	24 nM	13 nM	91	9.47	1.8	237 ×10⁻⁶ cm/s
FC(F)(F)c1ccc(-c2ccc3c(NCCCNCc4ccc5c(c4)OCO5)ccnc3c2)cc1	74.5	1890 nM	32 µM (≈ 15.3 µg/mL)	98 nM	25 nM	19.2	9.47	3.9	237 ×10⁻⁶ cm/s
COc1ccc(F)cc1CNCCCNc1ccnc2cc(Oc3ccc(Cl)cc3)ccc12	143	4500 nM	14.5 µM (≈ 6.76 µg/mL)	109 nM	31 nM	41	9.28	3.5	317 ×10⁻⁶ cm/s
c1ccc(CCc2ccc3c(NCCCNCc4ccco4)ccnc3c2)cc1	347.8	16000 nM	4.2 µM (≈ 1.62 µg/mL)	2930 nM	46 nM	5.5	9.47	63.7	23 ×10⁻⁶ cm/s
c1cc(NCCCNCc2ccc3c(c2)OCO3)c2ccc(CC3CCCCC3)cc2n1	155.2	6290 nM	4.2 µM (≈ 1.81 µg/mL)	701 nM	41 nM	9	9.47	17.3	23 ×10⁻⁶ cm/s
COc1cccc(CNCCCNc2ccnc3cc(C4CCCCC4)ccc23)c1O	58.1	1080 nM	4.2 µM (≈ 1.76 µg/mL)	16000 nM	19 nM	0.1	9.47	864.9	23 ×10⁻⁶ cm/s
COc1cccc(CNCCCNc2ccnc3cc(-c4cc(C(F)(F)F)cc(C(F)(F)F)c4)ccc23)c1O	32.4	940 nM	32 µM (≈ 17.6 µg/mL)	209 nM	29 nM	4.5	9.47	7.2	237 ×10⁻⁶ cm/s
c1ccc(CCc2ccc3c(NCCCNCc4ccc5c(c4)OCO5)ccnc3c2)cc1	380.3	4980 nM	4.2 µM (≈ 1.85 µg/mL)	1530 nM	13 nM	3.2	9.47	117.1	23 ×10⁻⁶ cm/s
N#Cc1ccc(Cc2ccc3c(NCCCNCc4ccc5c(c4)OCO5)ccnc3c2)cc1	270.2	6080 nM	4.2 µM (≈ 1.89 µg/mL)	3070 nM	23 nM	2	9.47	136.4	23 ×10⁻⁶ cm/s
CC(C)CCc1ccc2c(NCCCNCc3ccco3)ccnc2c1	63.7	11200 nM	4.2 µM (≈ 1.48 µg/mL)	4600 nM	176 nM	2.4	9.47	26.1	23 ×10⁻⁶ cm/s
COc1cccc(CNCCCNc2ccnc3cc(CCc4ccccc4)ccc23)c1O	400	6800 nM	4.2 µM (≈ 1.85 µg/mL)	5520 nM	17 nM	1.2	9.47	324.5	23 ×10⁻⁶ cm/s
COc1ccccc1Oc1ccc2c(NCCCNCc3cccc(OC)c3O)ccnc2c1	1227	11200 nM	14.5 µM (≈ 6.66 µg/mL)	5700 nM	9 nM	2	9.28	626.4	317 ×10⁻⁶ cm/s
COc1ccc(F)cc1CNCCCNc1ccnc2cc(Oc3ccc(F)cc3)ccc12	22	6600 nM	14.5 µM (≈ 6.52 µg/mL)	135 nM	297 nM	49	9.28	0.5	317 ×10⁻⁶ cm/s
Fc1ccc(Oc2ccc3c(NCCCNCc4ccco4)ccnc3c2)cc1	611	16000 nM	14.5 µM (≈ 5.68 µg/mL)	96 nM	26 nM	167	9.28	3.6	317 ×10⁻⁶ cm/s
c1ccc(Oc2ccc3c(NCCCNCc4ccco4)ccnc3c2)cc1	48	15200 nM	14.5 µM (≈ 5.42 µg/mL)	5970 nM	314 nM	3	9.28	19	317 ×10⁻⁶ cm/s
COc1cccc(Oc2ccc3c(NCCCNCc4cccc(OC)c4O)ccnc3c2)c1	74	5300 nM	14.5 µM (≈ 6.66 µg/mL)	3030 nM	72 nM	2	9.28	42	317 ×10⁻⁶ cm/s

— ChEMBL document CHEMBL1833887, “Synthesis and evaluation of 7-substituted 4-aminoquinoline analogues for antimalarial activity” (J Med Chem, 2011)
